Screening results from PubChem BioAssay.
GPR7 antagonist: GPR7 receptor antagonists, primary screen, cell-based, fluorescence, single concentration. AID 1861, 2009. GPR7-expressing cells, fluorescence antagonist assay. hit rate 1.1% among 290,000. Neuropeptides B/W receptor type 1 (Homo sapiens), P48145. inhibition, % at 4.4 µM; in the data active = inhibition above about 16%, passing the limit was not always enough;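 note: cells stimulated with the agonist NPW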
Target sequence (P48145 whole entry, looked up): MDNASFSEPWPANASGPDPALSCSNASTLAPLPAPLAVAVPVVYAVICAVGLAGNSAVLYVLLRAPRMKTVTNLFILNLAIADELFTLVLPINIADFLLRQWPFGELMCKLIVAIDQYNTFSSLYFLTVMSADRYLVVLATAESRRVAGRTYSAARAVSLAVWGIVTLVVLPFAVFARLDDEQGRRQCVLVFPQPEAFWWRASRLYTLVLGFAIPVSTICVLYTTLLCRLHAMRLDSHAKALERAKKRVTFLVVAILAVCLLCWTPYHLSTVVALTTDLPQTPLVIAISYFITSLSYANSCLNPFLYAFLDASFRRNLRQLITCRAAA
TAAR1 antag: human TAAR1 antagonists, primary screen, Fluo-8 calcium fluorescence, CHO RD-HGA16 cells. hit rate 1.5% among 360,000. antagonist. AID 624466, 2012. inhibition, % at 3 µM;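 active = inhibition above a per-plate cutoff, the mean inhibition of test compounds on that plate plus 3 SD, cut at about 49% in these data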
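Material: CHO RD-HGA16 cells bearing hTAAR1; compound dosing: one-point dosing, 3 µM nominal final; schedule: dye loading 75 min at 37 °C, then 30 min room temperature; measured by: calcium fluorescence with Fluo-8; control set: vehicle and agonist controls; replication: n of 1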
OX1R antag-1: OX1R (HCRTR1) antagonists, primary screen, fluorescence, CHO/OX1R cells, Fluo-8 calcium, orexin A | Orexin/Hypocretin receptor type 1 (Homo sapiens), O43613 | Fluo-8 calcium fluorescence | inhibition, % at 5 µM | hit rate 0.43% among 330,000 | AID 434989, 2010;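 active = inhibition above its plate's threshold, mean inhibition of all tested compounds on the plate plus 3 SD, cut at about 37% in these data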
Target sequence (O43613 whole entry, looked up): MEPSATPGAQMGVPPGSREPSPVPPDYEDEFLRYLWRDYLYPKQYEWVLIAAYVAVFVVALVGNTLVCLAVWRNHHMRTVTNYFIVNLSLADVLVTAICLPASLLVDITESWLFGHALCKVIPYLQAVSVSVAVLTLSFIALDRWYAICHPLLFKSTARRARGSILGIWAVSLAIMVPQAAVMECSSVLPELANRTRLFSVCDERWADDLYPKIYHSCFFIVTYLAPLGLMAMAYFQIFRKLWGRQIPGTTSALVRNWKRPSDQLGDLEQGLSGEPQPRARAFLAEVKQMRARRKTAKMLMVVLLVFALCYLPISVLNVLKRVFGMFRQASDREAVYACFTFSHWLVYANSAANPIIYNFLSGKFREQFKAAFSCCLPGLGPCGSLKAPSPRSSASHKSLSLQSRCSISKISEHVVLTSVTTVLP
TAAR1 ag: human TAAR1 agonists, primary screen, Fluo-8 calcium fluorescence, CHO RD-HGA16 cells. Trace amine-associated receptor 1 (Homo sapiens), Q96RJ0. hit rate 0.99% among 360,000. AID 624467, 2012. vehicle wells 0%, saturating PEA agonist 100%. activation, % at 3 µM;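 active = activation above the mean activation of all test compounds in the run plus 3 SD, cut at about 38% in these data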
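System: CHO RD-HGA16 cells carrying human TAAR1 plus Gα16; Incubation: 17-24 h seeding, 75 min 37 °C dye, 30 min RT; Measured by: Fluo-8 fluorescence, 5 s baseline then 140 s kinetic read; Control set: DMSO and PEA EC100; Replication: single well for each compound.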
OX1R antag-2: antagonists of human orexin 1 receptor (OX1R); Orexin/Hypocretin receptor type 1 (Homo sapiens), O43613; OX1R-expressing cells, FRET antagonist read-out; inhibition, % at 6.6 µM; hit rate 1.8% among 330,000; AID 485270, 2010; in the data active = inhibition mostly above about 38%, no sharp cut-off; inactive = mostly below about 40%
CHO parental Ca: ATP-evoked calcium signal inhibitors, parental CHO, primary screen, counter-screen for OX1R antagonist project, cell-based, fluorescence, Fluo-8 calcium dye | inhibition, % at 5.6 µM | hit rate 0.63% among 330,000 | parental CHO-K1, ATP-induced calcium, Fluo-8 fluorescence;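 active = inhibition above that plate's mean sample inhibition plus 3 SD, cut at about 26% in these data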
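Test system: untransfected parental CHO cell line. Compound: one dose, 5.6 µM nominal. Detection: intracellular calcium via Fluo-8 no-wash fluorescent dye. Measure: % inhibition. Benchmarks: ATP-challenged DMSO wells low, unchallenged DMSO wells high.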
Each line names hits and unclear results; the compound was inactive in the other large screens; ! = a repeat was not active. A selection: hits, their analogues and other compounds. The true share with any hit is near 4.5%.

CCCCCCNS(=O)(=O)c1ccc(OC)c(OC)c1	none
CN1c2ccsc2C(O)=C(C(=S)Nc2ccc(F)c(Cl)c2)S1(=O)=O	OX1R antag-2 50.3
CCCOC(=O)c1cccc(Nc2nc(-c3cccnc3)nc3ccccc23)c1	TAAR1 antag 62
CS(=O)(=O)Nc1ccc(C(=O)NCc2ccccn2)cc1	none
O=C1N(c2ccccc2)C(c2ccccc2)C12CCCCC2 (configuration not stated)	none (no result: GPR7 antagonist)
O=C(Cc1c[nH]c2ccccc12)Nc1ccc(Nc2cccnc2)cc1	none (no result: GPR7 antagonist, OX1R antag-1, OX1R antag-2, CHO parental Ca)
C=CCn1c(SCC(=O)c2cccs2)nc2sc(CC)cc2c1=O	OX1R antag-1 51.1, CHO parental Ca 55.9
COc1ccc(CCNCC(O)COc2cccc(Br)c2)cc1 (configuration not stated)	none
COc1ccc(-c2oc3ncn(CCN4CCOCC4)c(=N)c3c2-c2ccc(OC)cc2)cc1	OX1R antag-2 38
O=C(Nc1ccc2nc3n(c(=O)c2c1)CCCCC3)c1cc([N+](=O)[O-])ccc1F	none
O=c1nc2n(c3ccc([N+](=O)[O-])cc13)CCCCC2	OX1R antag-2 59
COc1ccc(C2=NOC(Cn3nc(-c4ccccc4)cc3C(=O)NCc3cccc(Br)c3)C2)cc1 (configuration not stated)	none (no result: GPR7 antagonist)
O=C1NC[C@@H](CCCCN2CCN(CCC3CCCCC3)C(=O)C2=O)N(CCC2CCCCC2)C1=O	none (no result: GPR7 antagonist, OX1R antag-1, OX1R antag-2, CHO parental Ca)
O=C(NCC1CCN(C(=O)C(=O)c2cc3ccccc3o2)CC1)c1ccc2c(c1)OCCCO2	none (no result: GPR7 antagonist, OX1R antag-1, OX1R antag-2, CHO parental Ca)
CC(NC(=O)COC(=O)c1cn(-c2ccccc2)nc1-c1cccs1)c1ccccc1 (configuration not stated)	OX1R antag-2 64.0
O=C(CCc1nnc(C2CCCCC2)o1)N1CCN(c2ccccc2F)CC1	CHO parental Ca 46
COC(=O)[C@]12C[C@H](CC(=O)N3CCN(C(=O)c4ccco4)CC3)C(=O)N(Cc3ccccc3)C1=C[C@H](C(C)(C)C)O[C@@H]2C	none (no result: GPR7 antagonist, OX1R antag-1, OX1R antag-2, CHO parental Ca)
O=C(N/C=C/n1cnc2cc(C(F)(F)F)ccc21)c1ccccc1	CHO parental Ca 50.6
CCS(=O)(=O)N1CCC(C(=O)OCC(=O)c2ccc(Br)cc2)CC1	CHO parental Ca 50
CC(C)CN1CCC(CN2C(=S)NC[C@@H]2Cc2ccccc2)CC1	none (no result: GPR7 antagonist, OX1R antag-1, OX1R antag-2, CHO parental Ca)
CCCN(CCC)C(=O)C(c1ccccc1)C1(O)CCCCC1 (configuration not stated)	none (no result: GPR7 antagonist, OX1R antag-1, OX1R antag-2, CHO parental Ca)
CSc1ccc(-c2ccc3c(c2)c(Sc2ccccc2)c(-c2ccccc2)n3C)cc1	none (no result: GPR7 antagonist, OX1R antag-1, OX1R antag-2, CHO parental Ca)
O=c1[nH]c(-c2ccccc2)cn1C1CCN(Cc2ccc(-c3nc4ccc(Br)cc4nc3-c3ccccc3)cc2)CC1	none (no result: GPR7 antagonist, OX1R antag-1, OX1R antag-2, CHO parental Ca)
CCOC(=O)Cc1csc(-n2sc3ccccc3c2=O)n1	CHO parental Ca 32
COC(=O)c1cc2c(c3c4cc(F)ccc4n(S(=O)(=O)c4cccc(C)c4)c13)C(=O)N(c1ccc(OC)cc1)C2	none (no result: GPR7 antagonist, OX1R antag-1, OX1R antag-2, CHO parental Ca)
COc1cccc(/C=N/NC(=O)N/N=C/c2cccc(OC)c2O)c1O	none
CN(C)c1ncnc2c1ncn2[C@H]1CN(Cc2ccc(-c3ccccc3)cc2)C[C@@H](CO)O1	none (no result: GPR7 antagonist, OX1R antag-1, OX1R antag-2, CHO parental Ca)
O=C(CC[C@H]1O[C@@H](n2ccc(=O)[nH]c2=O)[C@H](O)[C@@H]1O)N[C@@H](Cc1ccccc1)C(=O)NCc1ccccc1	none (no result: GPR7 antagonist, OX1R antag-1, OX1R antag-2, CHO parental Ca)
COc1cc2sc(-c3ccc(S(C)(=O)=O)cc3)c(-c3ccc4c(c3)OCO4)c2cc1OC	none (no result: GPR7 antagonist)
COc1ccc2c3c(cccc13)N(C)N=C2C	OX1R antag-2 66
CC(C)(C)CC(C)(C)c1ccc(OCCOCC[N+](C)(C)Cc2ccccc2)cc1	TAAR1 ag 40 (no result: GPR7 antagonist)
CCNS(=O)(=O)c1ccc(NC(=S)NCc2ccco2)cc1	none
O=C(Nc1nc2c(s1)CCc1ccccc1-2)c1cccs1	none
CSc1ccc(SC2CN(Cc3ccc(C)cc3)S(=O)(=O)C2)cc1 (configuration not stated)	none (no result: GPR7 antagonist, OX1R antag-1, OX1R antag-2, CHO parental Ca)
N#CC1=C(N)N2C(=C(C#N)C13CCCCC3)SC1CCCCC12O (configuration not stated)	CHO parental Ca 33
O=C(COC(=O)c1ccccc1C(=O)OCC(=O)NCCc1c[nH]c2ccccc12)NCCc1c[nH]c2ccccc12	TAAR1 antag 76.1, OX1R antag-1 57.9, OX1R antag-2 68.1 (no result: GPR7 antagonist)
Cc1ccc(NC2=C(NCCO)C(=O)c3ccccc3C2=O)cc1	OX1R antag-2 56
O=C1CC2(CCCC2)C(=O)N1CN1CCN(S(=O)(=O)c2ccc(Cl)c(Cl)c2)CC1	none (no result: GPR7 antagonist)
O=c1[nH][nH]c(C(F)(F)F)c1C=NCc1cccc(Cl)c1	TAAR1 ag 43
CCN[C@H]1CN(CCCOC)S(=O)(=O)c2sc(S(N)(=O)=O)cc21	none (no result: GPR7 antagonist)
Cc1cnc(Sc2ncccc2[N+](=O)[O-])nc1	none
O=C(CSc1ncc(-c2ccc(F)cc2)n1Cc1ccco1)Nc1ccc2c(c1)OCO2	GPR7 antagonist 29, CHO parental Ca 38
O=C(CCC(=O)c1ccc(F)cc1)OCc1nnc(-c2ccc([N+](=O)[O-])cc2)o1	OX1R antag-2 41 (no result: GPR7 antagonist)
CC1(C)CC(=O)C=C(c2ccccc2-c2ccc3c(c2)OCO3)C1=O	none (no result: GPR7 antagonist, OX1R antag-1, OX1R antag-2, CHO parental Ca)
c1cnc2ncc3sccc3c2c1	CHO parental Ca 46
CC(C)Cc1nnc(NC(=O)C2CCN(C(=O)c3ccc(F)cc3)CC2)s1	none (no result: GPR7 antagonist)
O=C(COC(=O)/C=C/c1cccc(Cl)c1)NCCC1=CCCCC1	TAAR1 ag 39
CC1CCC(C(C)C)C(OC(=O)Cn2c(-c3ccc(Br)cc3)[n+](C)c3ccccc32)C1 (configuration not stated)	GPR7 antagonist 73.7, CHO parental Ca 30.0!
COC(=O)c1ccc(OCCOc2ccccc2)cc1	none
N#Cc1nc(Cc2ccccc2)oc1NCc1ccccc1Cl	CHO parental Ca 36
Cc1ccc(C)c(NC(=O)c2cc(C)nc3ccccc23)c1	CHO parental Ca 67
COc1ccc(N2CCN(c3oc(Cc4ccccc4)nc3C#N)CC2)cc1	none
O=C(Nc1nc2c(s1)COc1ccccc1-2)c1cccs1	OX1R antag-2 56
Cc1cc2nc(C3CCCCC3)c(Cc3cccc(F)c3)n2c(C)c1Br	none (no result: GPR7 antagonist, OX1R antag-1, OX1R antag-2, CHO parental Ca)
CC(=O)OCCn1c2nc(=O)[nH]c(=O)c-2nc2cc(C)c(C)cc21	TAAR1 antag 67, TAAR1 ag 138 (no result: OX1R antag-1, OX1R antag-2, CHO parental Ca)
